Experiment [1] is filed under the species Cavia porcellus. Put plainly: Induction of positive inotropic activity in guinea pig atrium assessed as atrial contractility up to 10^-4 M. Format: functional, tissue-based. To be noted: Cardiac atrium. The procedure, abridged: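 Left auricle from guinea pig in Krebs-Henseleit solution, 32 °C, gassed with O2 containing 5% CO2, resting tension about 1 g. Paced by rectangular pulses (10 ms, 100/min) at 20% above threshold voltage. Change in isometric contraction calculated relative to control atria.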

The species entered for experiment [2] is Cavia porcellus. Put plainly: Inhibition of Na+/K+ ATPase-mediated phosphohydrolase activity in guinea pig myocardium up to 10^-4 M after 30 mins. The experiment is classed as tissue-based. The procedure, abridged:
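Crude membrane preparation from guinea pig myocardium, holding both (Na+,K+)ATPase and Mg2+-ATPase. Incubated 37 °C, 30 min; substrate consumption under 15% without drug. Activity measured as inorganic phosphate liberated per mg protein per hour. Na+,K+ component taken as total minus Mg2+-ATPase activity, the latter measured without Na+ and K+. Drug range 10^-8–10^-4 M, duplicates.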

The source made the active and inactive calls.

As for `C[C@]12CC[C@@H](O)C[C@H]1CC[C@@H]1[C@@H]2CC[C@]2(C)[C@@H](/C=C\C#N)CC[C@@H]12`, the outcome in the experiment listed under Cavia porcellus [1] was inactive. In addition, the inhibition result in the experiment filed under Cavia porcellus [2] was “inactive”.
Regarding `C[C@]12CC[C@H]3[C@@H](CCC4=C[C@@H](O)CC[C@@]43C)[C@@H]1CC[C@@H]2/C=C/C#N`, the result in the experiment listed under Cavia porcellus [1] was inactive. Moreover, the inhibition entry in the experiment filed under Cavia porcellus [2] was “inactive”.
On to `C[C@]12CC[C@H](O)C[C@H]1CC[C@@H]1[C@@H]2CC[C@]2(C)[C@@H](/C=C\C#N)CC[C@@H]12`, for which the result in the experiment filed under Cavia porcellus [1] was inactive. Further, the inhibition entry in the experiment filed under Cavia porcellus [2] was “inactive”.
Turning to `C[C@]12CC[C@@H](O)C[C@H]1CC[C@@H]1[C@@H]2CC[C@]2(C)[C@@H](/C=C/C#N)CC[C@@H]12`, in the experiment listed under Cavia porcellus [1], the outcome was inactive. Moreover, the inhibition entry in the experiment listed under Cavia porcellus [2] is “inactive”.
As for `C[C@]12CC[C@H](O)C[C@@H]1CC[C@@H]1[C@@H]2CC[C@]2(C)[C@@H](/C=C\C#N)CC[C@@H]12`, in the experiment filed under Cavia porcellus [1], the outcome was inactive. In addition, in the experiment filed under Cavia porcellus [2], the inhibition result was “inactive”.
For `COC(=O)/C=C/[C@H]1CC[C@H]2[C@@H]3CC[C@H]4C[C@@H](O)CC[C@]4(C)[C@H]3CC[C@]12C`, the outcome in the experiment listed under Cavia porcellus [1] was inactive. For the same compound, in the experiment filed under Cavia porcellus [2], the inhibition entry was “inactive”.
As for `C[C@]12CC[C@H](O)C[C@@H]1CC[C@@H]1[C@@H]2CC[C@]2(C)[C@@H](/C=C/C#N)CC[C@@H]12`, the result in the experiment filed under Cavia porcellus [1] was inactive. In addition, the inhibition entry in the experiment filed under Cavia porcellus [2] is “inactive”.
`COC(=O)/C=C/[C@H]1CC[C@H]2[C@@H]3CCC4=C[C@@H](O)CC[C@]4(C)[C@H]3CC[C@]12C`: in the experiment filed under Cavia porcellus [1], the result was inactive. The inhibition entry in the experiment filed under Cavia porcellus [2] is “inactive”.
For `COC(=O)/C=C/[C@H]1CC[C@H]2[C@@H]3CC[C@@H]4C[C@H](O)CC[C@]4(C)[C@H]3CC[C@]12C`, the result in the experiment listed under Cavia porcellus [1] was inactive. In addition, the inhibition result in the experiment listed under Cavia porcellus [2] was “inactive”.
In the case of `COC(=O)/C=C/[C@H]1CC[C@H]2[C@@H]3CC[C@@H]4C[C@@H](O)CC[C@]4(C)[C@H]3CC[C@]12C`, the outcome in the experiment filed under Cavia porcellus [1] was inactive. In the experiment listed under Cavia porcellus [2], the inhibition result is “inactive”.
For the compound `C[C@]12CC[C@H]3[C@@H](CCC4=C[C@@H](O)CC[C@@]43C)[C@@H]1CC[C@@H]2/C=C\C#N`, in the experiment listed under Cavia porcellus [1], the outcome was inactive. In addition, the inhibition entry in the experiment listed under Cavia porcellus [2] is “inactive”.
With `C[C@]12CC[C@H](O)C[C@H]1CC[C@@H]1[C@@H]2CC[C@]2(C)[C@@H](/C=C/C#N)CC[C@@H]12`, the result in the experiment filed under Cavia porcellus [1] was inactive. For the same compound, the inhibition result in the experiment listed under Cavia porcellus [2] was “inactive”.
